The source of these data is ChEMBL document CHEMBL1944585, “Design, synthesis, and evaluation of thiol-activated sources of sulfur dioxide (SO₂) as antimycobacterial agents” (J Med Chem, 2012).

Data set [1] concerns Mycobacterium tuberculosis. As to the kind of experiment: Antimycobacterial activity against Mycobacterium tuberculosis H37Rv assessed as growth inhibition at 100 ug/ml by ten-fold serial dilution method. The format is functional, organism-based. The gist of the method: (§1)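 Agar dilution: ten-fold serial dilutions incorporated into Middlebrook 7H11 agar with OADC. Inoculum from fresh 7H11 slants, adjusted to 1 mg mL−1 wet weight in 0.05% Tween 80 saline, diluted 10−2 (approx. 10^7 cfu mL−1); 5 μL spotted per tube. 37 °C, read at 28 days. MIC = lowest concentration giving complete growth inhibition.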

The subject of data set [2] is Mycobacterium tuberculosis. Put plainly: Antimycobacterial activity against Mycobacterium tuberculosis H37Rv by ten-fold serial dilution method. The class given is functional. The method, boiled down:
as §1

Data set [3] is described as follows: Prodrug activation of compound assessed as sulphur dioxide formation at 100 uM after 4 hrs in phosphate buffer at pH 7.4 by pararosaniline-based colorimetric assay in presence of cysteine. As to conditions: pH 7.4, 4 h.
Data set [4] can be described thus: Prodrug activation of compound assessed as sulphur dioxide formation at 100 uM after 30 mins in phosphate buffer at pH 7.4 by pararosaniline-based colorimetric assay in presence of cysteine. Conditions: pH 7.4, 0.5 h. The gist of the method: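 Sulfite detection: 900 μL p-rosaniline dye plus 50 μL saturated HgCl2 plus 50 μL sample, kept in the dark 15 min until violet colour developed, then absorbance read.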

Data set [5] can be described thus: Selectivity index, ratio of IC50 for HEK293 cells to MIC for Mycobacterium tuberculosis H37Rv. The format is functional.
The subject of another data set is HEK293. Put plainly: Cytotoxicity against human HEK293 cells after 72 hrs by XTT assay. As to conditions: HEK293, 72 h. The class given is cell-based.
For data set [6], the system named is Mycobacterium tuberculosis. As to the kind of experiment: Antimycobacterial activity against Mycobacterium tuberculosis H37Rv assessed as growth inhibition at 2 ug/ml by ten-fold serial dilution method in presence of cysteine. The class given is functional, organism-based. The gist of the method: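 Test material was a cysteine mixture in pH 7.4 buffer, taken about 2 h after mixing and tested at 2 μg mL−1. Run on 7H11-OADC agar against H37Rv: inoculum approx. 10^7 cfu mL−1, 5 μL spotted, 37 °C, read at 28 days for complete growth inhibition.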

Converted amounts (≈) assume the structure as drawn. The source made the active and inactive calls. No cut-off for these calls is given here.

The term MIC denotes the lowest concentration found to suppress growth. Low values mean inhibition by little substance, high ones a need for much substance. In general, MIC99 refers to the lowest concentration that inhibits either 99% of growth or 99% of the strains tested, depending on the study. With `CNCc1ccccc1` [N-BENZYLMETHYLAMINE], the “growth inhibition (GI)” value in data set [1] was “inactive”. In data set [2], this compound had an MIC of more than 250 µM and an MIC99 of more than 100 µg/mL.

Consider `NNC(=O)c1ccncc1` [ISONIAZID], for which, in data set [2], the MIC stood at 0.37 µM (≈ 0.0507 µg/mL) and the MIC99 was found to be 0.05 µg/mL (≈ 0.365 µM).

In data set [2], `CS(=O)(=O)NCc1ccccc1` had an MIC of more than 100 µM and an MIC99 of more than 50 µg/mL. Further, the Drug degradation entry in data set [3] is recorded as “Not Active”. Besides, the Drug degradation in data set [4] is 0 µM.

For the compound `COc1ccc(NS(=O)(=O)c2ccc([N+](=O)[O-])cc2[N+](=O)[O-])cc1`, in data set [2], the MIC was found to be 4.4 µM (≈ 1.55 µg/mL) and the MIC99 was found to be 1.56 µg/mL (≈ 4.42 µM). Further, the Drug degradation in data set [4] came out at 79.5 µM.

In data set [2], `COC(=O)C(C)NS(=O)(=O)c1ccc([N+](=O)[O-])cc1[N+](=O)[O-]` (stereo unspecified) registered an MIC of 18.7 µM (≈ 6.23 µg/mL) and an MIC99 of 6.25 µg/mL (≈ 18.8 µM). For the same compound, in data set [4], the Drug degradation stood at 93 µM.

In data set [2], `CN(Cc1ccccc1)S(=O)(=O)c1ccc([N+](=O)[O-])cc1[N+](=O)[O-]` gave an MIC of 1.1 µM (≈ 0.386 µg/mL) and an MIC99 of 0.4 µg/mL (≈ 1.14 µM). Also, the Drug degradation in data set [4] is 100 µM.

One may read the IC50 as the midpoint of a concentration-inhibition curve. With `O=[N+]([O-])c1ccc(S(=O)(=O)NCc2ccccc2)c([N+](=O)[O-])c1`, in data set [2], 0.15 µM (≈ 0.0506 µg/mL) was the least that counted as inhibitory (MIC) and the MIC99 was 0.05 µg/mL (≈ 0.148 µM). For the same compound, in data set [5], the “Selectivity Index” value is 47. Moreover, half-maximal inhibition in the data set on HEK293 (IC50) required 7 µM. Also, the “growth inhibition (GI)” value in data set [6] was “inactive”. Also, in data set [4], the Drug degradation was determined as 100 µM.

In data set [2], `CCCN(Cc1ccccc1)S(=O)(=O)c1ccc([N+](=O)[O-])cc1[N+](=O)[O-]` returned an MIC of 8.25 µM (≈ 3.13 µg/mL) and an MIC99 of 3.13 µg/mL (≈ 8.25 µM). In data set [4], the Drug degradation is 88 µM.

In data set [2], `O=[N+]([O-])c1ccc(NCc2ccccc2)c([N+](=O)[O-])c1` displayed an MIC of more than 250 µM and an MIC99 of more than 100 µg/mL. Also, the Drug degradation in data set [4] was 0 µM.

With `O=[N+]([O-])c1ccc(Cl)c([N+](=O)[O-])c1` [DINITROCHLOROBENZENE], in data set [2], the MIC was found to be 30.8 µM (≈ 6.24 µg/mL) and the MIC99 stood at 6.25 µg/mL (≈ 30.9 µM). Further, the Drug degradation in data set [4] was 0 µM.

In data set [2], `COC(=O)C1CCCN1S(=O)(=O)c1ccc([N+](=O)[O-])cc1[N+](=O)[O-]` (stereo unspecified) returned an MIC of 35 µM (≈ 12.6 µg/mL) and an MIC99 of 12.5 µg/mL (≈ 34.8 µM). The Drug degradation in data set [4] was determined as 83 µM.

For the compound `O=[N+]([O-])c1ccc(S(=O)(=O)Nc2cccc(F)c2)c([N+](=O)[O-])c1`, in data set [2], the MIC came out at 73 µM (≈ 24.9 µg/mL) and the MIC99 was found to be 25 µg/mL (≈ 73.3 µM). In data set [4], the Drug degradation amounted to 24 µM.

The compound `O=[N+]([O-])c1ccccc1S(=O)(=O)NCc1ccccc1` registered an MIC in data set [2] of more than 100 µM. The same compound returned an MIC99 in data set [2] of more than 50 µg/mL. The results for the Drug degradation result in data set [3] and in data set [4] were “Not Active” and 0 µM, respectively.

With `O=S([O-])[O-].[Na+].[Na+]`, the “growth inhibition (GI)” value in data set [1] is “inactive”.

Consider `O=S(=O)(NCc1ccccc1)c1ccccc1`, for which the MIC in data set [2] was more than 100 µM. The compound also came in with an MIC99 in data set [2] of more than 50 µg/mL. The Drug degradation result was “Not Active” in data set [3] and 0 µM in data set [4].

In data set [2], `NCc1ccccc1` [BENZYLAMINE] showed an MIC of more than 250 µM and an MIC99 of more than 100 µg/mL.

In data set [2], `O=[N+]([O-])c1ccc(S(=O)(=O)NCc2ccccc2)cc1` had an MIC of more than 100 µM and an MIC99 of more than 50 µg/mL. Further, in data set [3], the Drug degradation result is on record as “Not Active”. The Drug degradation in data set [4] is 0 µM.

In data set [2], `CN1CCN(S(=O)(=O)c2ccc([N+](=O)[O-])cc2[N+](=O)[O-])CC1` registered an MIC of 38 µM (≈ 12.6 µg/mL) and an MIC99 of 12.5 µg/mL (≈ 37.8 µM). Besides, the Drug degradation in data set [4] is 88 µM.

For the compound `O=[N+]([O-])c1ccc(S(=O)(=O)N2CCOCC2)c([N+](=O)[O-])c1`, in data set [2], the MIC amounted to 19.6 µM (≈ 6.22 µg/mL) and the MIC99 was determined as 6.25 µg/mL (≈ 19.7 µM). In data set [4], the Drug degradation worked out at 96 µM.

On to `O=[N+]([O-])c1ccc(S(=O)(=O)Nc2ccccc2)c([N+](=O)[O-])c1`, for which, in data set [2], the MIC was determined as 9.7 µM (≈ 3.14 µg/mL) and the MIC99 was found to be 3.13 µg/mL (≈ 9.68 µM). Moreover, the Drug degradation in data set [4] was found to be 55 µM.

Turning to `O=[N+]([O-])c1ccc(S(=O)(=O)N2CCCCC2)c([N+](=O)[O-])c1`, in data set [2], 2.5 µM (≈ 0.788 µg/mL) was the least that counted as inhibitory (MIC) and the MIC99 was determined as 0.78 µg/mL (≈ 2.47 µM). The Drug degradation in data set [4] turned out to be 91 µM.
